From ChEMBL document CHEMBL1135672, “QSAR evaluation of the Ch'an Su and related bufadienolides against the colchicine-resistant primary liver carcinoma cell line PLC/PRF/5(1)” (J Med Chem, 2002)
In brackets after ≈: the same amount, converted by molar mass.

What was measured:
[1] = Inhibitory activity against colchicine resistant parent primary liver carcinoma (PLC) cell line PLC/PRF/5; type: functional, Homo sapiens
Summary of the method: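 PLC/PRF/5 cells were precultured 24 h at 37 °C in 5% CO₂ in 96-well plates, then given colchicine at 0.5 μg/mL. Test compounds were added in dilutions of 10⁻²–10⁻⁶ μg/mL and incubated 72 h at 37 °C in 5% CO₂. Survival was read by MTT. IC50 is the μg/mL giving 50% growth inhibition of the colchicine-resistant cells.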

[2] = Inhibitory activity against the primary liver carcinoma (PLC) cell line PLC/PRF/5; type: functional, Homo sapiens

| Structure (SMILES) | IC50 [1] | IC50 [2] |
| --- | --- | --- |
| COC(=O)CCCCCCC(=O)O[C@H]1CC[C@@]2(C)[C@H](CC[C@@H]3[C@@H]2CC[C@]2(C)[C@@H](c4ccc(=O)oc4)CC[C@]32O)C1 | 0.094 µg/mL (≈ 0.169 µM) | 0.009 µg/mL (≈ 0.0162 µM) |
| C[C@]12CC[C@H](O)C[C@H]1CC[C@H]1[C@H]3C(=O)C[C@H](c4ccc(=O)oc4)[C@@]3(C)CC[C@@H]12 | 12 µg/mL (≈ 31.2 µM) | 0.82 µg/mL (≈ 2.13 µM) |
| C[C@]12CC[C@H](O)C[C@@]1(O)CC[C@@H]1[C@@H]2CC[C@]2(C)[C@@H](c3ccc(=O)oc3)[C@@H](O)[C@H]3O[C@]132 [DESACETYLCINOBUFOTALIN] | 0.64 µg/mL (≈ 1.54 µM) | 0.67 µg/mL (≈ 1.61 µM) |
| CC(=O)O[C@H]1[C@H]2O[C@]23[C@@H]2CC[C@@H]4C[C@@H](O)CC[C@]4(C)[C@H]2CC[C@]3(C)[C@H]1c1ccc(=O)oc1 [CINOBUFAGIN] | 0.00092 µg/mL (≈ 0.00208 µM) | 0.00074 µg/mL (≈ 0.00167 µM) |
| CC(=O)O[C@H]1CC[C@]2(C)C3CC[C@]4(C)[C@@H](c5ccc(=O)oc5)C[C@@H]5O[C@@]54C3CC[C@@H]2C1 (some centres not stated) | 7.3 µg/mL (≈ 17.1 µM) | 5.9 µg/mL (≈ 13.8 µM) |
| C[C@]12C=CC(=O)C[C@H]1CCC1C2CC[C@]2(C)[C@@H](c3ccc(=O)oc3)C[C@H]3O[C@]132 (some centres not stated) | 7.8 µg/mL (≈ 20.5 µM) | 2.6 µg/mL (≈ 6.83 µM) |
| C[C@]12CC[C@H](O)C[C@H]1CC[C@@H]1[C@@H]2CC[C@]2(C)[C@@H](c3ccc(=O)oc3)C[C@H]3O[C@]132 [BUFOGENIN] | 0.076 µg/mL (≈ 0.198 µM) | 0.077 µg/mL (≈ 0.2 µM) |
| C[C@]12CC[C@H](O)C[C@H]1CC[C@@H]1[C@@H]2CC[C@]2(C)[C@@H](c3ccc(=O)oc3)[C@@H](O)[C@H]3O[C@]132 [DESACETYLCINOBUFAGIN] | 4.8 µg/mL (≈ 12 µM) | 0.52 µg/mL (≈ 1.3 µM) |
| C[C@]12CC[C@H](O)C[C@H]1CC[C@@H]1[C@@H]2CC[C@]2(C)[C@@H](C3=CC(=O)OC3)CC[C@]12O [DIGITOXIGENIN] | 0.0092 µg/mL (≈ 0.0246 µM) | 0.00087 µg/mL (≈ 0.00232 µM) |
| C[C@]12CC[C@H](O)C[C@H]1CC[C@@H]1[C@@H]2CC[C@]2(C)[C@@H](c3ccc(=O)oc3)C[C@@H]3O[C@]312 | 26 µg/mL (≈ 67.6 µM) | 20 µg/mL (≈ 52 µM) |
| CCOC(=O)C/C=C/C1=CO[C@]23CCC1[C@@]2(C)CC[C@H]1[C@H]3CC[C@@H]2C[C@@H](OC(C)=O)CC[C@@]21C | 41 µg/mL (≈ 87.1 µM) | 6.4 µg/mL (≈ 13.6 µM) |
| CCOC(=O)C/C=C(\C=O)C1[C@@H](O)C(=O)[C@H]2[C@@H]3CC[C@@H]4C[C@@H](OC(C)=O)CC[C@]4(C)[C@H]3CC[C@]12C (some centres not stated) | 33 µg/mL (≈ 67.5 µM) | 22 µg/mL (≈ 45 µM) |
| CC(=O)O[C@H]1CC[C@@]2(C)[C@H](CC[C@@H]3[C@@H]2CC[C@]2(C)[C@@H](c4ccc(=O)oc4)CC[C@]32O)C1 | 0.009 µg/mL (≈ 0.021 µM) | 0.0002 µg/mL (≈ 0.000467 µM) |
| C[C@]12CC[C@H](O)C[C@H]1CC[C@@H]1[C@@H]2CC[C@]2(C)[C@@H](c3ccc(=O)oc3)CC(=O)[C@@H]12 | 12 µg/mL (≈ 31.2 µM) | 8.2 µg/mL (≈ 21.3 µM) |
| C[C@]12CC[C@H](O)C[C@H]1CC[C@@H]1[C@@H]2[C@H](O)C[C@]2(C)[C@@H](c3ccc(=O)oc3)CC[C@]12O [GAMABUFOTALIN] | 0.0008 µg/mL (≈ 0.00199 µM) | 0.00023 µg/mL (≈ 0.000571 µM) |
| C[C@]12CC[C@H](O)C[C@H]1CC[C@@H]1[C@@H]2CC[C@]2(C)[C@@H](c3ccc(=O)oc3)[C@@H](O)C[C@]12O [DESACETYLBUFOTALIN] | 0.008 µg/mL (≈ 0.0199 µM) | 0.00078 µg/mL (≈ 0.00194 µM) |

| Structure (SMILES) | IC50 [1] | IC50 [2] |
| --- | --- | --- |
| C[C@]12C=CC(=O)C=C1CCC1C2CC[C@]2(C)[C@@H](c3ccc(=O)oc3)C[C@H]3O[C@]132 (some centres not stated) | 10 µg/mL (≈ 26.4 µM) | 6.7 µg/mL (≈ 17.7 µM) |
| C[C@]12CC[C@@H](O)C[C@H]1CC[C@@H]1[C@@H]2CC[C@]2(C)[C@@H](c3ccc(=O)oc3)CC[C@]12O | 0.077 µg/mL (≈ 0.199 µM) | 0.076 µg/mL (≈ 0.197 µM) |
| COC(=O)C/C=C/C1=CO[C@]23C[C@H](OC(C)=O)C1[C@@]2(C)CC[C@H]1[C@H]3CC[C@@H]2C[C@@H](OC(C)=O)CC[C@@]21C | 50 µg/mL (≈ 97.2 µM) | 49 µg/mL (≈ 95.2 µM) |
| C[C@]12CCC(=O)C[C@H]1CC[C@@H]1[C@@H]2CC[C@]2(C)[C@@H](c3ccc(=O)oc3)C[C@H]3O[C@]132 | 9.7 µg/mL (≈ 25.4 µM) | 5.8 µg/mL (≈ 15.2 µM) |
| COC(=O)C/C=C(\C=O)C1[C@@H](O)C(=O)[C@H]2[C@@H]3CC[C@@H]4C[C@@H](O)CC[C@]4(C)[C@H]3CC[C@]12C (some centres not stated) | > 50 µg/mL | 8.4 µg/mL (≈ 19.4 µM) |
| C[C@]12CC[C@H](O)C[C@@]1(O)CC[C@@H]1[C@@H]2CC[C@]2(C)[C@@H](c3ccc(=O)oc3)CC[C@]12O [TELOCINOBUFAGIN] | 0.0026 µg/mL (≈ 0.00646 µM) | 0.000345 µg/mL (≈ 0.000857 µM) |
| CC(=O)O[C@H]1CC[C@@]2(C)[C@H](CC[C@@H]3[C@@H]2CC[C@]2(C)[C@@H](c4ccc(=O)oc4)[C@@H](O)[C@H]4O[C@]342)C1 | 3.4 µg/mL (≈ 7.68 µM) | 0.098 µg/mL (≈ 0.221 µM) |
| CC(=O)O[C@H]1[C@H]2O[C@]23[C@@H]2CC[C@@H]4C[C@@H](OC(=O)/C=C/c5ccccc5)CC[C@]4(C)[C@H]2CC[C@]3(C)[C@H]1c1ccc(=O)oc1 | 9.8 µg/mL (≈ 17.1 µM) | 6.4 µg/mL (≈ 11.2 µM) |
| CC(=O)O[C@H]1CC[C@@]2(C)[C@H](CC[C@@H]3[C@@H]2CC[C@]2(C)[C@@H](c4ccc(=O)oc4)C[C@H]4O[C@]342)C1 | 0.95 µg/mL (≈ 2.23 µM) | 0.32 µg/mL (≈ 0.75 µM) |
| CC(=O)O[C@H]1CC[C@]2(C)C3CC[C@]4(C)[C@@H](c5ccc(=O)oc5)[C@@H](O)[C@@H]5O[C@@]54C3CC[C@@H]2C1 (some centres not stated) | 1 µg/mL (≈ 2.26 µM) | 0.88 µg/mL (≈ 1.99 µM) |
| CC(=O)O[C@H]1CC[C@@]2(C)[C@H](CC[C@@H]3[C@@H]2CC[C@]2(C)[C@@H](c4ccc(=O)oc4)C[C@H](O)[C@]32O)C1 | 5.6 µg/mL (≈ 12.6 µM) | 0.71 µg/mL (≈ 1.6 µM) |
| C[C@]12CC[C@H](OC(=O)CCCCCCC(=O)O)C[C@H]1CC[C@@H]1[C@@H]2CC[C@]2(C)[C@@H](C3=CC(=O)OC3)CC[C@]12O | 8.6 µg/mL (≈ 16.2 µM) | 5.2 µg/mL (≈ 9.8 µM) |
| C[C@]12CC[C@@H](O)C[C@H]1CC[C@@H]1[C@@H]2CC[C@]2(C)[C@@H](c3ccc(=O)oc3)C[C@@H]3O[C@]312 | 6.4 µg/mL (≈ 16.6 µM) | 4.7 µg/mL (≈ 12.2 µM) |
| CC(=O)O[C@H]1CC[C@@]2(C)[C@H](CC[C@@H]3[C@@H]2CC[C@]2(C)[C@@H](C4=CC(=O)OC4)CC[C@]32O)C1 | 0.5 µg/mL (≈ 1.2 µM) | 0.55 µg/mL (≈ 1.32 µM) |
| COC(=O)C/C=C/C1=CO[C@]23CCC1[C@@]2(C)CC[C@H]1[C@H]3CC[C@@H]2C[C@@H](OC(C)=O)CC[C@@]21C | 41 µg/mL (≈ 89.8 µM) | 6.6 µg/mL (≈ 14.5 µM) |
